In PubChem BioAssay AID588416 (The Scripps Research Institute Molecular Screening Center, 2011):
Activity calls are given as the source filed them.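 The calls were made as follows: active = IC50 at or below 1000 nM; inactive = IC50 above 1000 nM.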

Biological target: Protein-arginine deiminase type-4 (Homo sapiens) (UniProt Q9UM07)
Assay: human PAD4 inhibitor potency, late-stage follow-up, biochemical, colorimetric substrate assay, assay provider data, 0-50 µM (AID 588416)
Conditions: recombinant PAD4, BAEE substrate, citrulline colorimetric absorbance
Method in brief: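 Test system: recombinant PAD4. Input: 0.2 µM PAD4. Buffer or medium: Tris-HCl pH 7.6, CaCl2, DTT. Reagent: BAEE arginine ester substrate, 10 mM. Compound dosing: 7-point series, top 50 µM. Timing: 15 min compound preincubation, then 15 min substrate reaction, 37 °C. Measured by: citrulline absorbance, 540 nm. Read-out basis: IC50 from dose-response fit. Replicates: duplicates.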

Protein-arginine deiminase type-4 (Homo sapiens), sequence (Q9UM07 whole entry, looked up): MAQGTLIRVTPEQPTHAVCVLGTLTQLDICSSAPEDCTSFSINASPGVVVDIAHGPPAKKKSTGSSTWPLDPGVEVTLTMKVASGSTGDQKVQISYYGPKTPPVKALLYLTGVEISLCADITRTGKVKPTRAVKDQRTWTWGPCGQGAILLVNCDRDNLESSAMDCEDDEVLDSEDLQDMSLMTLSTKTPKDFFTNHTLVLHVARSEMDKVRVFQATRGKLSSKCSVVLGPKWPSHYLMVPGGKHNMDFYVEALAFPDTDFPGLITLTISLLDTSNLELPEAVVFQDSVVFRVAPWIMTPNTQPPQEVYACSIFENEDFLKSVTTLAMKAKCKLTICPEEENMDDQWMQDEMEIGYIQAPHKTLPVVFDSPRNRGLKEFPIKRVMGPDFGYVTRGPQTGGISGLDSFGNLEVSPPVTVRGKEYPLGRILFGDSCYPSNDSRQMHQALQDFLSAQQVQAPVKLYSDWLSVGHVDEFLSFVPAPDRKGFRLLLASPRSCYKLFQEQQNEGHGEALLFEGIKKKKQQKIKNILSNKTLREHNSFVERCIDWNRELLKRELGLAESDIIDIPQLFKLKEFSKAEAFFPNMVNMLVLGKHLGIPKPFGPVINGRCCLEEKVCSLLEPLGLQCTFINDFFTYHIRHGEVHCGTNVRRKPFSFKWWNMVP

O=C1C=C(Br)C(=O)c2ncccc21
IC50: inactive
